ChEMBL document CHEMBL4257483, “Design, synthesis and bioactivities of phenithionate analogues or derivatives for anti-schistosomiasis” (Medchemcomm, 2018)
≈ marks a conversion by molar mass, not a printed value. Calls of active or inactive are those of the source. No cut-off for these calls is given here.

Tests used:
Schistosoma japonicum [1] = assay: Antischistosomal activity against Schistosoma japonicum infected in mouse at 50 mg/kg/day, po treated for 5 days measured after day 9 post last dose by ELISA; type: functional, organism-based
Method in brief: (§1)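 Male mice (20–22 g) infected via abdominal skin with 120–140 S. japonicum cercariae. From day 35 post-infection, dosed orally once daily for 5 days. Venous blood then clotted and centrifuged 15 min at 3500 rpm. Serum tested by triple dot ELISA and scored by spot colour: brown +++, yellow ++, slight yellow +, colourless –. DMSO blank.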

Schistosoma mansoni = assay: Antischistosomal activity against Schistosoma mansoni imago derived from infected mouse at 20 ug/ml after 72 hrs; type: functional, organism-based
Schistosoma japonicum [2] = assay: Antischistosomal activity against Schistosoma japonicum infected in mouse at 25 mg/kg/day, po treated for 5 days measured after day 1 post last dose by ELISA; type: functional, organism-based; method in brief: as §1
Schistosoma japonicum [3] = assay: Antischistosomal activity against Schistosoma japonicum infected in mouse at 25 mg/kg/day, po treated for 5 days measured after day 7 post last dose by ELISA; type: functional, organism-based; method in brief: as §1
Schistosoma japonicum [4] = assay: Antischistosomal activity against Schistosoma japonicum infected in mouse at 25 mg/kg/day, po treated for 5 days measured after day 6 post last dose by ELISA; type: functional, organism-based; method in brief: as §1
Schistosoma japonicum [5] = assay: Antischistosomal activity against Schistosoma japonicum infected in mouse at 50 mg/kg/day, po treated for 5 days measured after day 1 post last dose by ELISA; type: functional, organism-based; method in brief: as §1
Schistosoma japonicum [6] = assay: Antischistosomal activity against Schistosoma japonicum infected in mouse at 25 mg/kg/day, po treated for 5 days measured after day 2 post last dose by ELISA; type: functional, organism-based; method in brief: as §1
Schistosoma japonicum [7] = assay: Antischistosomal activity against Schistosoma japonicum imago derived from infected mouse at 20 ug/ml after 72 hrs; type: functional, organism-based
Method in brief: (§2)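 Worms perfused with cold heparinised HBSS from mice infected percutaneously with S. japonicum cercariae: larvae at 15 days post-infection (260–280 cercariae), adults at 35 days (120–140 cercariae). Five male and female worms per well in 10% calf serum RPMI 1640 with penicillin, streptomycin and amphotericin B. Preincubated 4 h at 37 °C, 5% CO2, then compounds added and viability recorded over 72 h. IC50 taken at 50% survival. DMSO blank.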

Schistosoma japonicum [8] = assay: Antischistosomal activity against Schistosoma japonicum infected in mouse at 25 mg/kg/day, po treated for 5 days measured after day 5 post last dose by ELISA; type: functional, organism-based; method in brief: as §1
Schistosoma japonicum [9] = assay: Antischistosomal activity against Schistosoma japonicum infected in mouse at 25 mg/kg/day, po treated for 5 days measured after day 9 post last dose by ELISA; type: functional, organism-based; method in brief: as §1
Schistosoma japonicum [10] = assay: Antischistosomal activity against Schistosoma japonicum infected in mouse at 25 mg/kg/day, po treated for 5 days measured after day 8 post last dose by ELISA; type: functional, organism-based; method in brief: as §1
Schistosoma haematobium = assay: Antischistosomal activity against Schistosoma haematobium imago derived from infected mouse at 20 ug/ml after 72 hrs; type: functional, organism-based
Schistosoma japonicum [11] = assay: Antischistosomal activity against Schistosoma japonicum infected in mouse at 50 mg/kg/day, po treated for 5 days measured after day 7 post last dose by ELISA; type: functional, organism-based; method in brief: as §1
[12] = Acute toxicity in po dosed mouse infected with Schistosoma japonicum treated for 5 days; type: organism-based; conditions: in vivo
Schistosoma japonicum [13] = assay: Antischistosomal activity against Schistosoma japonicum infected in mouse at 50 mg/kg/day, po treated for 5 days measured after day 6 post last dose by ELISA; type: functional, organism-based; method in brief: as §1
Schistosoma japonicum [14] = assay: Antischistosomal activity against Schistosoma japonicum infected in mouse at 50 mg/kg/day, po treated for 5 days measured after day 5 post last dose by ELISA; type: functional, organism-based; method in brief: as §1
Schistosoma japonicum [15] = assay: Antischistosomal activity against Schistosoma japonicum infected in mouse at 50 mg/kg/day, po treated for 5 days measured after day 4 post last dose by ELISA; type: functional, organism-based; method in brief: as §1
Schistosoma japonicum [16] = assay: Antischistosomal activity against Schistosoma japonicum larva derived from infected mouse assessed as reduction in larva viability after 72 hrs; type: functional, organism-based; method in brief: as §2
[17] = Lipid/water partition coefficient, log P of the compound; type: physicochemical
Schistosoma japonicum [18] = assay: Antischistosomal activity against Schistosoma japonicum infected in mouse at 50 mg/kg/day, po treated for 5 days measured after day 3 post last dose by ELISA; type: functional, organism-based; method in brief: as §1
Schistosoma japonicum [19] = assay: Antischistosomal activity against Schistosoma japonicum infected in mouse at 50 mg/kg/day, po treated for 5 days measured after day 2 post last dose by ELISA; type: functional, organism-based; method in brief: as §1
Schistosoma japonicum [20] = assay: Antischistosomal activity against Schistosoma japonicum infected in mouse at 25 mg/kg/day, po treated for 5 days measured after day 3 post last dose by ELISA; type: functional, organism-based; method in brief: as §1
Schistosoma japonicum [21] = assay: Antischistosomal activity against Schistosoma japonicum imago derived from infected mouse assessed as reduction in imago viability after 72 hrs; type: functional, organism-based; method in brief: as §2
Schistosoma japonicum [22] = assay: Antischistosomal activity against Schistosoma japonicum infected in mouse at 25 mg/kg/day, po treated for 5 days measured after day 4 post last dose by ELISA; type: functional, organism-based; method in brief: as §1
[23] = Dissociation constant, pKa of the compound; type: physicochemical
Schistosoma japonicum [24] = assay: Antischistosomal activity against Schistosoma japonicum infected in mouse at 50 mg/kg/day, po treated for 5 days measured after day 8 post last dose by ELISA; type: functional, organism-based; method in brief: as §1

With `Oc1ccc(OC(=S)Nc2ccc(Nc3ccc(C(F)(F)F)cc3)cc2)cc1` as the molecule, how does the Activity (Schistosoma japonicum [1]) read?
Its Activity is “inactive”.

And the Activity (Schistosoma mansoni)?
Its Activity is “inactive”.

What about the Activity (Schistosoma japonicum [2]) of the same molecule?
The Activity was “Active”.

What about the Activity (Schistosoma japonicum [3]) of the same molecule?
Its Activity is “inactive”.

And the Activity (Schistosoma japonicum [4])?
Its Activity is “inactive”.

And the Activity (Schistosoma japonicum [5])?
The Activity was “Active”.

And the Activity (Schistosoma japonicum [6])?
The Activity was “Active”.

And the Activity (Schistosoma japonicum [7])?
Its Activity is “Active”.

And the Activity (Schistosoma japonicum [8])?
Its Activity is “Active”.

What about the Activity (Schistosoma japonicum [9]) of the same molecule?
Its Activity is “inactive”.

What about the Activity (Schistosoma japonicum [10]) of the same molecule?
Its Activity is “inactive”.

What about the Activity (Schistosoma haematobium) of the same molecule?
The Activity was “inactive”.

And the Activity (Schistosoma japonicum [11])?
Its Activity is “inactive”.

What about the LD50 at 120 h [12] of the same molecule?
The LD50 at 120 h was over 500 mg/kg.

What about the Activity (Schistosoma japonicum [13]) of the same molecule?
The Activity was “inactive”.

What about the Activity (Schistosoma japonicum [14]) of the same molecule?
The Activity was “inactive”.

What about the Activity (Schistosoma japonicum [15]) of the same molecule?
Its Activity is “inactive”.

And the IC50 (Schistosoma japonicum [16])?
The IC50 was 5.43 µg/mL (≈ 13.4 µM).

And the logP [17]?
The logP was 6.04.

What about the Activity (Schistosoma japonicum [18]) of the same molecule?
The Activity was “Active”.

And the Activity (Schistosoma japonicum [19])?
Its Activity is “Active”.

What about the Activity (Schistosoma japonicum [20]) of the same molecule?
Its Activity is “Active”.

And the IC50 (Schistosoma japonicum [21])?
Its IC50 is 6.68 µg/mL (≈ 16.5 µM).

What about the Activity (Schistosoma japonicum [22]) of the same molecule?
Its Activity is “Active”.

And the pKa [23]?
Its pKa is 9.23.

And the Activity (Schistosoma japonicum [24])?
Its Activity is “inactive”.
